Like-named read-outs stand apart in the source and are kept apart here. Marks after values point to notes of the source that are not given here.
Columns and labels:
[1] = type: in vivo, mice
Outline: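 Female FVB wild-type mice under isoflurane had 60-min dynamic PET after tail-vein injection of radiotracer mixed with test compound (10 mg/kg) or its vehicle (4 mL/kg), versus radiotracer alone. Liver and kidney kuptake came from an integration plot over 0.3–3.5 min. kurine and kbile came from 4.5–45 min data, with biliary activity taken as gallbladder + duodenum + intestine. Extraction ratio = kuptake divided by assumed blood flow (liver 1.0, kidney 4.1 mL/min/g).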

Abcb1a/b [2] = target: T1, Abcb1a/b (Mus musculus, UniProt P21447); type: in vivo; settings: wild-type and Abcg2^(-/-) mice, microdose
T1 sequence (P21447 whole entry): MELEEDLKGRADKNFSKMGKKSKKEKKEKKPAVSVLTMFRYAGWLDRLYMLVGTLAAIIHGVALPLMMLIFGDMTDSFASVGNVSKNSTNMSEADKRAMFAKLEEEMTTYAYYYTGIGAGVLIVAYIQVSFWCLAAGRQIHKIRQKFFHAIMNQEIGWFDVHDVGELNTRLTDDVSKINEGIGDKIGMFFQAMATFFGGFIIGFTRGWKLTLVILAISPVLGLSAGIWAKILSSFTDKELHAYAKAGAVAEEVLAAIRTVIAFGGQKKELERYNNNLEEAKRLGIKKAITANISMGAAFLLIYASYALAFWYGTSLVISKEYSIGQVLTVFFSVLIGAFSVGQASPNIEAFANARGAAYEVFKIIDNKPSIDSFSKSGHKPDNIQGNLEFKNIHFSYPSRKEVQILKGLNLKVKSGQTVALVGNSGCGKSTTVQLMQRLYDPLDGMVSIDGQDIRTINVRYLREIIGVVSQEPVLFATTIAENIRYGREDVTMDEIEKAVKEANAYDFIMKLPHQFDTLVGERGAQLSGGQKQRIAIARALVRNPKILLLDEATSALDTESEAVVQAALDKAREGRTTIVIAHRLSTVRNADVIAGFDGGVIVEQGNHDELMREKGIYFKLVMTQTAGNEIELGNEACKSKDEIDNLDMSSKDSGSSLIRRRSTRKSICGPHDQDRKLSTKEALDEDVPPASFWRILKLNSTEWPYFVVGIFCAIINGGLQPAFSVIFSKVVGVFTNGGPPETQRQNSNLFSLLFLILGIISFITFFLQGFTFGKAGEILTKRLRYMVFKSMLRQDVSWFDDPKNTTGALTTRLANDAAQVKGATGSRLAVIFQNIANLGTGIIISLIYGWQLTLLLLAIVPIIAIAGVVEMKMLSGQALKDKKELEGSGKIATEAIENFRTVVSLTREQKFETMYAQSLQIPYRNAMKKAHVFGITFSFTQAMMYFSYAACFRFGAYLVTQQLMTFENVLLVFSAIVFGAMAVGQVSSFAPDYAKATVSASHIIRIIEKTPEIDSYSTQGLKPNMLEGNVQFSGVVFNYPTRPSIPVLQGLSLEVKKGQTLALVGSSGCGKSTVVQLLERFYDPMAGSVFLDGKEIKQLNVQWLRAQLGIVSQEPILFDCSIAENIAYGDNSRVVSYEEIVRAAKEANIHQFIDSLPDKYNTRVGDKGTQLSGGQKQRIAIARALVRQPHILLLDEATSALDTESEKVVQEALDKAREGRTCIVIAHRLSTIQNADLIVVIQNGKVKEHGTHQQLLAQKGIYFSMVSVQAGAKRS

[3] = radio-TLC analysis of radiolabeled metabolites in tissues and fluids; type: in vivo, mice; settings: 20 min after i.v. injection
Outline: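 Female FVB wild-type and Abcb1a/b(-/-)Abcg2(-/-) mice, 7–8 weeks old, under isoflurane, given radiotracer i.v. (28.4 ± 4.1 MBq, 0.1 mL). At 20 min, blood was drawn from the retro-orbital sinus and the animals were killed. Plasma, liver, kidneys, brain, bile and urine were collected. Tissues were homogenised, proteins precipitated with acetonitrile, then spun at 12,000 g, 5 min, 4°C. Percent unchanged radiotracer was determined by radio-TLC.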

Abcg2 = target: T2, Abcg2 (Mus musculus, UniProt Q7TMS5); type: in vivo; settings: Abcg2^(-/-) and Abcb1a/b^(-/-)Abcg2^(-/-) mice, microdose
T2 sequence (Q7TMS5 1-657): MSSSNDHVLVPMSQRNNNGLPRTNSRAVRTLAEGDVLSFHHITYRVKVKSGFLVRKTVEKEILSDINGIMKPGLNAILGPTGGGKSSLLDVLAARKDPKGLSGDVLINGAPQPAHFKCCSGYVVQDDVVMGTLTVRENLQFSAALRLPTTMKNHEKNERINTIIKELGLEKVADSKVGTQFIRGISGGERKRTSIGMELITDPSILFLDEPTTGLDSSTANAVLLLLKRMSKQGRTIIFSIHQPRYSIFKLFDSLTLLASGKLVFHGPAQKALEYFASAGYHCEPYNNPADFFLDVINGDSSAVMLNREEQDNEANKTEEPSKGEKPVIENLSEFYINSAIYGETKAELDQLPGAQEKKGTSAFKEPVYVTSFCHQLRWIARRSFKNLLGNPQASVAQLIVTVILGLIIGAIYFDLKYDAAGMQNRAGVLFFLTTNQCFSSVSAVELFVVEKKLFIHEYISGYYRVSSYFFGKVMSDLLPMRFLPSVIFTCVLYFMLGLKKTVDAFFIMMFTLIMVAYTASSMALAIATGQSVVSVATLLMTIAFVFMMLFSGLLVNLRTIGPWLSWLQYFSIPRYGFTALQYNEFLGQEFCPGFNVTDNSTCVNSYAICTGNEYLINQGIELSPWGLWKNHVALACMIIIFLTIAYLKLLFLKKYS
Outline: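 Female FVB Abcg2(-/-), Abcb1a/b(-/-)Abcg2(-/-) and wild-type mice, 7–8 weeks old, under isoflurane, had 60-min dynamic PET started with a tail-vein i.v. microdose of radiotracer (26.6 ± 10.5 MBq, 0.1 mL). The kidney-to-urine rate constant kurine was derived from 4.5–45 min data, given as mean ± S.D. Knockouts were compared with wild-type by one-way ANOVA with Tukey's test.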

Abcb1a/b [4] = target: T1, Abcb1a/b; settings: Abcb1a/b^(-/-) and Abcb1a/b^(-/-)Abcg2^(-/-) mice; ref Liu et al., 2012; cited from earlier work
[5] = plasma concentration after i.v. administration; type: in vivo, mice; settings: mouse, iv, 10 mg/kg
human ABCB1 = settings: ref Weidner et al., 2015; cited from earlier work
[6] = mice, 1 h after i.v. 10 mg/kg; ref Zhang et al., 2011; cited from earlier work
[7] = rat plasma; ref Liu et al., 2014; cited from earlier work
[8] = tolerability of co-injected pharmacologic dose of unlabeled Ko143; type: in vivo; settings: wild-type mice, 10 mg/kg i.v. co-injected with radiotracer
ABCB1 = settings: ref Hugger et al., 2002, cited from earlier work
[9] = wild-type mice, microdose i.v., integration plot 0.3-3.5 min

Compound: CC(C)C[C@H]1c2[nH]c3cc(O[11CH3])ccc3c2C[C@H]2C(=O)N[C@@H](CCC(=O)OC(C)(C)C)C(=O)N21 [[^11C]Ko143]
- kbile, fold lower than with [^11C]Ko143 alone ([1]; wild-type mice co-injected with Ko143 vehicle): 2.4 fold
- kbile, fold lower than with [^11C]Ko143 alone ([1]; wild-type mice co-injected with unlabeled Ko143 (10 mg/kg)): 1.9 fold
- kurine ([1]; wild-type mice co-injected with unlabeled Ko143 (10 mg/kg) or Ko143 vehicle): almost decreased to zero
- mean kuptake, kidney [1, 9]: 0.262 mL/min/g tissue
- mean kuptake, liver [1, 9]: 0.689 mL/min/g tissue
- brain concentration-time curves, fold lower than in Abcb1a/b^(-/-) and Abcb1a/b^(-/-)Abcg2^(-/-) mice (Abcb1a/b [2]): approximately 2 fold
- Percentage of unchanged radiotracer, Bile ([3]; Abcb1a/b^(-/-)Abcg2^(-/-) mice): 1.5 ± 1.0%
- Percentage of unchanged radiotracer, Brain ([3]; Abcb1a/b^(-/-)Abcg2^(-/-) mice): 73.2 ± 2.4 ^a %
- Percentage of unchanged radiotracer, Kidney ([3]; Abcb1a/b^(-/-)Abcg2^(-/-) mice): 21.6 ± 2.0%
- Percentage of unchanged radiotracer, Liver ([3]; Abcb1a/b^(-/-)Abcg2^(-/-) mice): 16.0 ± 1.8%
- Percentage of unchanged radiotracer, Plasma ([3]; Abcb1a/b^(-/-)Abcg2^(-/-) mice): 34.7 ± 0.4%
- Percentage of unchanged radiotracer, Bile ([3]; wild-type mice): 15.2 ± 21.0%
- Percentage of unchanged radiotracer, Brain ([3]; wild-type mice): 51.5 ± 13.9%
- Percentage of unchanged radiotracer, Kidney ([3]; wild-type mice): 35.6 ± 9.6%
- Percentage of unchanged radiotracer, Liver ([3]; wild-type mice): 17.4 ± 2.7%
- Percentage of unchanged radiotracer, Plasma ([3]; wild-type mice): 36.0 ± 1.5%
- kurine compared with wild-type mice (Abcg2): significantly lower

Compound: COc1ccc2c3c([nH]c2c1)[C@H](CC(C)C)N1C(=O)[C@H](CCC(=O)OC(C)(C)C)NC(=O)[C@@H]1C3 [Ko143, (3S,6S,12aS)-1,2,3,4,6,7,12,12a-octahydro-9-methoxy-6-(2-methylpropyl)-1,4-dioxopyrazino[1’,2’:1,6]pyrido[3,4-b]indole-3-propanoic acid 1,1-dimethylethyl ester]
- brain concentrations, fold higher than in Abcg2^(-/-) mice (Abcb1a/b [4]): about 3 fold
- concentration at 1 h [5]: 12 nM
- effect on human ABCB1 ATPase activity (human ABCB1): stimulated
- plasma concentration [6]: 420 nM
- unbound fraction in plasma [7]: 0.0293
- tolerability [8]: well tolerated

Compound: polyethylene glycol 300 [PEG300]
- inhibition of ABCB1 activity (ABCB1; 20% v/v, Caco-2 and MDR1-MDCK cell monolayers): almost complete in vitro inhibition

Compound: polysorbate 80
- inhibition of ABCB1 activity (ABCB1; 0.05% w/v, Caco-2 cells): only partially inhibited

From PMC5884419 (European journal of pharmaceutical sciences : official …, 2018)
